Test results taken from ChEMBL document CHEMBL3046951, “Volatile constituents from the leaves of Callicarpa japonica Thunb. and their antibacterial activities” (2004).

Tests used:
Type in all cases: functional
[1] = system: Listeria monocytogenes; assay: Antimicrobial activity against Listeria monocytogenes ATCC 19111 assessed as growth inhibition rate at 5.32 mg/l after 72 hr by spectrophotometry; conditions: ATCC 19111, 72 h, read-out: GI
Method in brief: (§1)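 L. monocytogenes was grown at 30 °C in tryptic soy broth, subcultured for 18 h, and exposed to pure volatile compounds (>95% purity). Growth was followed by Bioscreen C optical density every 24 h for 72 h against a 10% Tween 80 control.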

[2] = system: Vibrio parahaemolyticus; assay: Antimicrobial activity against Vibrio parahaemolyticus ATCC 33844 assessed as growth inhibition rate at 5.32 mg/l after 72 hr by spectrophotometry; conditions: ATCC 33844, 72 h, read-out: GI
[3] = system: Escherichia coli; assay: Antimicrobial activity against Escherichia coli O157:H7 ATCC 43894 assessed as growth inhibition rate at 5.32 mg/l after 72 hr by spectrophotometry; conditions: O157:H7 ATCC 43894, 72 h, read-out: GI
[4] = system: Staphylococcus aureus; assay: Antimicrobial activity against Staphylococcus aureus ATCC 25923 assessed as growth inhibition rate at 5.32 mg/l after 72 hr by spectrophotometry; conditions: ATCC 25923, 72 h, read-out: GI
[5] = system: Salmonella typhimurium; assay: Antimicrobial activity against Salmonella enterica subsp. enterica serovar Typhimurium ATCC 14028 assessed as growth inhibition rate at 5.32 mg/l after 72 hr by spectrophotometry; conditions: ATCC 14028, 72 h, read-out: GI
[6] = system: Bacillus cereus; assay: Antimicrobial activity against Bacillus cereus ATCC 11778 assessed as growth inhibition rate at 5.32 mg/l after 72 hr by spectrophotometry; conditions: ATCC 11778, 72 h, read-out: GI
Method in brief: (§2)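 Pure volatile compounds (purity >95%; one at 90%) were tested against B. cereus ATCC 11778. The strain was grown at 30 °C in nutrient broth for 24 h, then subcultured for 18 h. Optical density was read in a Bioscreen C every 24 h for 72 h, with 10% Tween 80 as the control.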

[7] = system: Listeria monocytogenes; assay: Antimicrobial activity against Listeria monocytogenes ATCC 19111 assessed as growth inhibition rate at 10.36 mg/l after 72 hr by spectrophotometry; conditions: ATCC 19111, 72 h, read-out: GI; method in brief: as §1
[8] = system: Staphylococcus aureus; assay: Antimicrobial activity against Staphylococcus aureus ATCC 25923 assessed as growth inhibition rate at 10.36 mg/l after 72 hr by spectrophotometry; conditions: ATCC 25923, 72 h, read-out: GI
[9] = system: Vibrio parahaemolyticus; assay: Antimicrobial activity against Vibrio parahaemolyticus ATCC 33844 assessed as growth inhibition rate at 10.36 mg/l after 72 hr by spectrophotometry; conditions: ATCC 33844, 72 h, read-out: GI
[10] = system: Escherichia coli; assay: Antimicrobial activity against Escherichia coli O157:H7 ATCC 43894 assessed as growth inhibition rate at 10.36 mg/l after 72 hr by spectrophotometry; conditions: O157:H7 ATCC 43894, 72 h, read-out: GI
[11] = system: Salmonella typhimurium; assay: Antimicrobial activity against Salmonella enterica subsp. enterica serovar Typhimurium ATCC 14028 assessed as growth inhibition rate at 10.36 mg/l after 72 hr by spectrophotometry; conditions: ATCC 14028, 72 h, read-out: GI
Method in brief: (§3)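 Salmonella Typhimurium ATCC 14028 grown in nutrient broth at 30 °C, precultured 24 h, then subcultured 1:100 for 18 h before testing. Single volatile compounds (>95% pure) were added. OD was read every 24 h over 72 h in a Bioscreen C, with 10% Tween 80 as the comparison control.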

[12] = system: Bacillus cereus; assay: Antimicrobial activity against Bacillus cereus ATCC 11778 assessed as growth inhibition rate at 10.36 mg/l after 72 hr by spectrophotometry; conditions: ATCC 11778, 72 h, read-out: GI; method in brief: as §2
[13] = system: Listeria monocytogenes; assay: Antimicrobial activity against Listeria monocytogenes ATCC 19111 assessed as growth inhibition rate at 43.2 mg/l after 72 hr by spectrophotometry; conditions: ATCC 19111, 72 h, read-out: GI; method in brief: as §1
[14] = system: Staphylococcus aureus; assay: Antimicrobial activity against Staphylococcus aureus ATCC 25923 assessed as growth inhibition rate at 43.2 mg/l after 72 hr by spectrophotometry; conditions: ATCC 25923, 72 h, read-out: GI
[15] = system: Vibrio parahaemolyticus; assay: Antimicrobial activity against Vibrio parahaemolyticus ATCC 33844 assessed as growth inhibition rate at 43.2 mg/l after 72 hr by spectrophotometry; conditions: ATCC 33844, 72 h, read-out: GI
[16] = system: Escherichia coli; assay: Antimicrobial activity against Escherichia coli O157:H7 ATCC 43894 assessed as growth inhibition rate at 43.2 mg/l after 72 hr by spectrophotometry; conditions: O157:H7 ATCC 43894, 72 h, read-out: GI
[17] = system: Salmonella typhimurium; assay: Antimicrobial activity against Salmonella enterica subsp. enterica serovar Typhimurium ATCC 14028 assessed as growth inhibition rate at 43.2 mg/l after 72 hr by spectrophotometry; conditions: ATCC 14028, 72 h, read-out: GI; method in brief: as §3
[18] = system: Bacillus cereus; assay: Antimicrobial activity against Bacillus cereus ATCC 11778 assessed as growth inhibition rate at 43.2 mg/l after 72 hr by spectrophotometry; conditions: ATCC 11778, 72 h, read-out: GI; method in brief: as §2

## CCCCCC(O)CC (stereo not drawn) [3-OCTANOL]
[1]
  inhibition of growth at 5.32 µg/mL: 21.5%
[2]
  inhibition of growth at 5.32 µg/mL: 70.7%
[3]
  inhibition of growth at 5.32 µg/mL: 8.9%
[4]
  inhibition of growth at 5.32 µg/mL: 52.6%
[5]
  inhibition of growth at 5.32 µg/mL: 20.6%
[6]
  inhibition of growth at 5.32 µg/mL: 43%

## CC/C=C\CO [CIS-2-PENTEN-1-OL]
[7]
  inhibition of growth at 10.36 µg/mL: 0%
[8]
  inhibition of growth at 10.36 µg/mL: 8.1%
[9]
  inhibition of growth at 10.36 µg/mL: 10.5%
[10]
  inhibition of growth at 10.36 µg/mL: 21.9%
[11]
  inhibition of growth at 10.36 µg/mL: 9.4%
[12]
  inhibition of growth at 10.36 µg/mL: 20.4%

## CC/C=C\CCO [CIS-3-HEXENOL]
[13]
  inhibition of growth at 43.2 µg/mL: 10.3%
[14]
  inhibition of growth at 43.2 µg/mL: 21.6%
[15]
  inhibition of growth at 43.2 µg/mL: 73.7%
[16]
  inhibition of growth at 43.2 µg/mL: 41%
[17]
  inhibition of growth at 43.2 µg/mL: 56.2%
[18]
  inhibition of growth at 43.2 µg/mL: 14.3%
